Results published in ChEMBL document CHEMBL1121430, “Bicyclic and tricyclic ergoline partial structures. Rigid 3-(2-aminoethyl)pyrroles and 3- and 4-(2-aminoethyl)pyrazoles as dopamine agonists” (1980).

Legend:
Type in all cases: functional
[1] = system: Rattus norvegicus; experiment: (§1) Tested for average turns of rat / 1st 15 min at intraperitoneal dosage of 0.1 mg/kg
How it was run: (§2)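 Rats with unilateral 6-hydroxydopamine nigrostriatal lesions dosed i.p.; contralateral rotation scored as % of rats turning and average turns during first 15 min after turning began; 6-10 rats per group. Method of Ungerstedt and Arbuthnot.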

[2] = system: Rattus norvegicus; experiment: Average turns of rat / 1st 15 min at intraperitoneal dosage of 1.0 mg/kg
[3] = system: Rattus norvegicus; experiment: (§3) Percentage of lesioned rats exhibiting contralateral turning after intraperitoneal dosage of 0.1 mg/kg; how it was run: as §2
[4] = species on record: Rattus norvegicus; experiment: animal or person; conditions: ip, route intraperitoneal
[5] = system: Rattus norvegicus; experiment: Percentage of lesioned rats exhibiting contralateral turning after intraperitoneal dosage of 1.0 mg/kg; how it was run: as §2
[6] = system: Rattus norvegicus; experiment: as §1; remark: listed apart in the source
How it was run: (§4)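 Rats with unilateral 6-hydroxydopamine nigrostriatal lesions dosed intraperitoneally; contralateral rotation scored as percentage of rats turning and average turns counted over first 15 min after turning began; 6-10 rats per group.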

[7] = system: Rattus norvegicus; experiment: as §3; how it was run: as §4; remark: listed apart in the source
[8] = system: Rattus norvegicus; experiment: Dopaminergic activity causing prolactin inhibition in reserpinized rat after i.p. administration at dosage of 0.0005 mg/kg; conditions: ip, route intraperitoneal
How it was run: (§5)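 Serum prolactin measured in reserpinized male rats given drug intraperitoneally; control group serum level alongside treated level; percent inhibition derived from control versus treated means; mean ± standard error for 10 rats per group; significance level (p) reported versus control.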

[9] = system: Rattus norvegicus; experiment: Control Serum prolactin level in reserpinized rat after i.p. administration at dosage of 0.0005 mg/kg; conditions: route intraperitoneal; how it was run: as §5
[10] = system: Rattus norvegicus; experiment: Control Serum prolactin level in reserpinized rat after i.p. administration at dosage of 0.005 mg/kg; conditions: route intraperitoneal; how it was run: as §5
[11] = system: Rattus norvegicus; experiment: Tested for average turns of rat / 1st 15 min at intraperitoneal dosage of 0.05 mg/kg; how it was run: as §4
[12] = system: Rattus norvegicus; experiment: Percentage of lesioned rats exhibiting contralateral turning after ip dosage of 0.05 mg/kg; conditions: route intraperitoneal; how it was run: as §4
[13] = system: Rattus norvegicus; experiment: (§6) Dopaminergic activity causing prolactin inhibition in reserpinized rat after i.p. administration at dosage of 0.005 mg/kg; conditions: ip, route intraperitoneal
How it was run: (§7)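 Male rats pretreated with reserpine; drug given i.p. and serum prolactin measured (ng/mL) in controls and treated groups; % inhibition relative to control; mean ± SE for 10 rats per group; significance level p reported. Method of Clemens et al.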

[14] = system: Rattus norvegicus; experiment: Tested for lowering of serum prolactin level in reserpinized rat after i.p. administration at dosage of 0.005 mg/kg; conditions: route intraperitoneal; how it was run: as §5
[15] = system: Rattus norvegicus; experiment: Tested for lowering of serum prolactin level in reserpinized rat after i.p. administration at dosage of 0.0005 mg/kg; conditions: route intraperitoneal; how it was run: as §5
[16] = system: Rattus norvegicus; experiment: Percentage of lesioned rats exhibiting contralateral turning after ip dosage of 1.0 mg/kg; conditions: route intraperitoneal; how it was run: as §4
[17] = system: Rattus norvegicus; experiment: Percentage of lesioned rats exhibiting contralateral turning after ip dosage of 0.1 mg/kg; conditions: route intraperitoneal; how it was run: as §4
[18] = system: Rattus norvegicus; experiment: (§8) Tested for lowering of serum prolactin level in reserpinized rat after i.p. administration at dosage of 0.05 mg/kg; conditions: route intraperitoneal
[19] = system: Rattus norvegicus; experiment: (§9) Dopaminergic activity causing prolactin inhibition in reserpinized rat after i.p. administration at dosage of 5.0 mg/kg; conditions: ip, route intraperitoneal
[20] = system: Rattus norvegicus; experiment: (§10) Control Serum prolactin level in reserpinized rat after i.p. administration at dosage of 0.05 mg/kg; conditions: route intraperitoneal
[21] = system: Rattus norvegicus; experiment: Tested for average turns of rat / 1st 15 min at intraperitoneal dosage of 1.0 mg/kg; how it was run: as §4
[22] = system: Rattus norvegicus; experiment: Tested for lowering of serum prolactin level in reserpinized rat after i.p. administration at dosage of 0.5 mg/kg; conditions: route intraperitoneal
[23] = system: Rattus norvegicus; experiment: Dopaminergic activity causing prolactin inhibition in reserpinized rat after i.p. administration at dosage of 0.5 mg/kg; conditions: ip, route intraperitoneal
[24] = system: Rattus norvegicus; experiment: (§11) Control Serum prolactin level in reserpinized rat after i.p. administration at dosage of 0.5 mg/kg; conditions: route intraperitoneal
How it was run: (§12)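 Reserpinized male rats, intraperitoneal dosing; serum prolactin of vehicle control group reported in ng/mL as mean ± standard error, 10 rats per group, for comparison with treated group.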

[25] = system: Rattus norvegicus; experiment: as §11; conditions: route intraperitoneal; remark: listed apart in the source
[26] = system: Rattus norvegicus; experiment: as §8; conditions: route intraperitoneal; how it was run: as §5; remark: listed apart in the source
[27] = system: Rattus norvegicus; experiment: (§13) Dopaminergic activity causing prolactin inhibition in reserpinized rat after i.p. administration at dosage of 0.05 mg/kg; conditions: ip, route intraperitoneal; how it was run: as §7
[28] = system: Rattus norvegicus; experiment: as §10; conditions: route intraperitoneal; how it was run: as §7; remark: listed apart in the source
[29] = system: Rattus norvegicus; experiment: tested for average turns of rat / 1st 15 min at intraperitoneal dosage of 0.1 mg/kg; how it was run: as §4
[30] = system: Rattus norvegicus; experiment: Tested for average turns of rat / 1st 15 min at intraperitoneal dosage of 0.02 mg/kg; how it was run: as §4
[31] = system: Rattus norvegicus; experiment: Percentage of lesioned rats exhibiting contralateral turning after ip dosage of 0.02 mg/kg; conditions: route intraperitoneal; how it was run: as §4
[32] = system: Rattus norvegicus; experiment: as §6; conditions: ip, route intraperitoneal; how it was run: as §5; remark: listed apart in the source
[33] = system: Rattus norvegicus; experiment: Percentage of lesioned rats exhibiting contralateral turning after intraperitoneal dosage of 0.05 mg/kg; how it was run: as §4
[34] = system: Rattus norvegicus; experiment: as §13; conditions: ip, route intraperitoneal; how it was run: as §5; remark: listed apart in the source
[35] = system: Rattus norvegicus; experiment: Control Serum prolactin level in reserpinized rat after i.p. administration at dosage of 5 mg/kg; conditions: route intraperitoneal; how it was run: as §12
[36] = system: Rattus norvegicus; experiment: as §9; conditions: ip, route intraperitoneal; how it was run: as §5; remark: listed apart in the source

Row | SMILES | Average turns [2] | inhibition in vivo at 0.05 mg/kg [4] [%] | Exhibiting turning [5] [%] | Average turns [6] | Exhibiting turning [16] [%] | inhibition in vivo at 5 mg/kg [19] [%] | Inhibition [20] [ng/mL] | inhibition in vivo at 0.5 mg/kg [23] [%] | further results
1 | CCCN(CCC)C1CCc2c[nH]nc2C1 (stereo not drawn) | 114 | 31 | 100 | – | – | – | – | – | Average turns [1]: 0; Exhibiting turning [3]: 0%
2 | CCCN1CC(CO)C[C@@H]2Cc3c[nH]cc3CC21 (stereo partly drawn) | 109 | 17 | 100 | 8 | – | – | – | – | Exhibiting turning [7]: 67%
3 | CCCN1CC(CSC)C[C@@H]2Cc3n[nH]cc3CC21.Cl.Cl (stereo partly drawn) | 81 | 89 | – | 65 | 100 | – | – | – | inhibition in vivo at 0.0005 mg/kg [8]: 30%; Inhibition [9]: 44.9 ng/mL; Inhibition [10]: 44.9 ng/mL; Average turns [11]: 80; Exhibiting turning [12]: 67%; inhibition in vivo at 0.005 mg/kg [13]: 57%; Inhibition [14]: 19.3 ng/mL; Inhibition [15]: 31.5 ng/mL; Exhibiting turning [17]: 50%
4 | CN(C)C1Cc2cccc3[nH]cc(c23)C1.O=C(O)C(=O)O (stereo not drawn) | – | 45 | 75 | 0 | – | 91 | 36.4 | – | Inhibition [18]: 19.9 ng/mL; Exhibiting turning [7]: 0%; Average turns [21]: 69
5 | CCCN(CCC)C1Cc2cccc3[nH]cc(c23)C1.O=C(O)C(=O)O (stereo not drawn) | – | 0 | 60 | – | – | 95 | 46.1 | 59 | Average turns [1]: 73; Inhibition [18]: 46.2 ng/mL; Serum level [22]: 18.9 ng/mL; Exhibiting turning [3]: 40%; Average turns [21]: 113; Control level [24]: 46.1 ng/mL
6 | Cl.Cl.c1[nH]nc2c1CC1NCCC[C@@H]1C2 (stereo partly drawn) | 0 | – | – | – | 0 | 20 | – | – | –
7 | CCCN(CCC)C1CCc2n[nH]cc2C1.Cl.Cl (stereo not drawn) | 90 | – | – | 0 | 60 | 94 | – | 66 | Concentration [25]: 31.2 ng/mL; Serum level [22]: 10.6 ng/mL; Treatment [26]: 30.8 ng/mL; inhibition in vivo at 0.05 mg/kg [27]: 1%; Control [28]: 31.2 ng/mL; Exhibiting turning [17]: 0%
8 | CCCN1CCC[C@@H]2Cc3n[nH]cc3CC21.Cl.Cl (stereo partly drawn) | 85 | 61 | – | 67 | 100 | 91 | – | 76 | Average turns [11]: 6; Exhibiting turning [12]: 67%; Exhibiting turning [17]: 75%
9 | CN1CCC[C@@H]2Cc3c[nH]cc3CC21.O=C(O)/C=C\C(=O)O (stereo partly drawn) | 19 | – | 33 | – | – | 90 | – | 18 | Concentration [25]: 37.7 ng/mL; Serum level [22]: 30.9 ng/mL
10 | NC1CCc2c[nH]cc2C1 (stereo not drawn) | 0 | – | 0 | – | – | 24 | – | – | –
11 | CCN(CC)C1CCc2c[nH]cc2C1.O=C(O)/C=C\C(=O)O (stereo not drawn) | 0 | – | 0 | – | – | 23 | – | – | –
12 | CCCN(CCC)C1CCc2c[nH]cc2C1.O=C(O)/C=C\C(=O)O (stereo not drawn) | 52 | 20 | 40 | – | – | 93 | 59.8 | 40 | Average turns [1]: 0; Inhibition [18]: 47.6 ng/mL; Concentration [25]: 59.8 ng/mL; Serum level [22]: 36.1 ng/mL; Exhibiting turning [3]: 0%
13 | CCCN1CC(CSC)C[C@@H]2c3cccc4[nH]cc(c34)CC21.COS(=O)(=O)O (stereo partly drawn) | 93 | 95 | – | – | 100 | – | – | – | inhibition in vivo at 0.0005 mg/kg [8]: 59%; Inhibition [9]: 37.7 ng/mL; Average turns [29]: 81; Average turns [30]: 0; Inhibition [10]: 37.7 ng/mL; Exhibiting turning [31]: 0%; Average turns [11]: 60; Exhibiting turning [12]: 100%; Inhibition [14]: 3.5 ng/mL; Inhibition [15]: 15.5 ng/mL; inhibition in vivo at 0.005 mg/kg [32]: 91%; Exhibiting turning [17]: 83%
14 | CCCN1CCC[C@@H]2Cc3c[nH]cc3CC21.O=C(O)/C=C\C(=O)O (stereo partly drawn) | 169 | 36 | 100 | 64 | – | 95 | 49.5 | – | Inhibition [10]: 49.5 ng/mL; Exhibiting turning [33]: 33%; Treatment [26]: 31.6 ng/mL; Average turns [11]: 49; Inhibition [14]: 37.6 ng/mL; Exhibiting turning [7]: 50%; inhibition in vivo at 0.005 mg/kg [32]: 24%
15 | CN1CCC[C@@H]2Cc3n[nH]cc3CC21.Cl.Cl (stereo partly drawn) | 0 | 2 | – | – | 0 | 84 | 31.7 | 42 | Inhibition [18]: 31.1 ng/mL; Concentration [25]: 31.7 ng/mL; Serum level [22]: 18.5 ng/mL
16 | C=CCN1CCC[C@@H]2Cc3n[nH]cc3CC21.Cl.Cl (stereo partly drawn) | 165 | – | – | 0 | 100 | – | – | – | inhibition in vivo at 0.05 mg/kg [34]: 31%; Exhibiting turning [17]: 0%
17 | CN(C)C1CCc2n[nH]cc2C1.Cl.Cl (stereo not drawn) | 0 | 32 | 0 | – | – | 69 | 59.8 | – | Inhibition [18]: 41 ng/mL
18 | O=C(O)/C=C\C(=O)O.c1[nH]cc2c1CC1NCCC[C@@H]1C2 (stereo partly drawn) | 0 | – | – | – | 0 | – | – | – | Inhibition [35]: 43.4 ng/mL; inhibition in vivo at 5 mg/kg [36]: 26%
19 | Cl.Cl.NC1CCc2n[nH]cc2C1 (stereo not drawn) | 0 | – | 0 | – | – | 14 | – | – | –
